Experiment [1] concerns mucus-producing differentiated CF pHBECs cultured at ALI. Kind of experiment: Validation of phage clone uptake by standard double-layer plaque assay. In kind it is cell-based, human. Particulars: Cout/Cin, 1 h, 37°C, n = 3. The method in brief: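 Clones were sequence-verified from BL21 E. coli plaques and amplified in liquid BL21 culture. Each clone (3.3 × 10^7 PFU in 100 µL DPBS) was applied apically to ALI-differentiated CF pHBECs for 1 h at 37°C. Cells were washed with elution buffer and DPBS, lysed with M-PER, and spun at 14,000 × g. Internalized phage in the supernatant were titered by double-layer plaque assay as Cout/Cin. Controls were peptide-less WT phage, naive library, and CPS phage.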

Experiment [2] has as its system differentiated CF pHBECs cultured at ALI. In kind it is cell-based, human. Particulars: average of three replicates, first to last round; 1,000 vg/cell. The method in brief: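 Pooled T7 CX7C phage libraries were diluted in DPBS (no Ca2+/Mg2+) to 3.3 × 10^5 PFU/µL, giving 1,000 vg/cell, and applied to ALI-differentiated CF pHBECs pooled from seven donors (3.3 × 10^4 cells/insert). Incubation was 16 h at 37°C in round 1 and 1 h in round 5. Lysate was spun at 14,000 × g for 10 min and the supernatant titered by double-layer plaque assay. Output was pooled as input for the next round. Cout/Cin change was taken from three replicates, unpaired t test.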

[3] abbreviates: 3.3 × 10^7 PFU apical, p < 0.005.

2 sequences from PMC11617931 (Molecular Therapy. Nucleic Acids, 2024) can be followed below.

Bridge positions count the residues as written; N and C are the ends. Ends that are not written are not given here.

In the case of “CTSTRKKQC (disulfide 1-9 (inferred)) [Clone C]”, in experiment [1], the “uptake compared to insertless wild-type (WT) control and CPS control” value is listed as “significantly improved uptake”. Moreover, the “improvement in uptake compared to naive library” value in experiment [1] (3.3 × 10^7 PFU apical, p < 0.0005) is reported as roughly 454 fold. Moreover, in experiment [1] (setting [3]), the “improvement in uptake compared to WT” value was 56 fold and the “improvement in uptake compared to clone CPS” value is recorded as 50 fold.
For CXXXXXXXC (disulfide) [CX7C T7 library], the “increase in Cout/Cin after five rounds of selection” value in experiment [2] was 380 fold.
